The record followed here is PMC8475556 (Oncoimmunology, 2021).

Where two headings read alike, the source gives them in different places. *1 amine or outer side, *2 acyl side, *3 side chain or, on linkers, in order; H or OH if unused. Where a SMILES comes first, the peptide text is derived from it. Bridges are numbered along the chain shown (N, C = ends). Roman numbers before positions name the chains, in order. [ ]: non-standard residue; d: D form. Hexamethylenediamine = C(CCCN[*:2])CCN[*:1]; Dip = N[C@H](C(=O)O)C(c1ccccc1)c1ccccc1; Chg = N[C@H](C(=O)O)C1CCCCC1; NMeA = CN[C@@H](C)C(=O)O

One assay deals with pNF-κB p65. The assay is described as follows: pNF-κB p65 phosphoflow in live primary CLL cells after 24 h treatment. The format is cell-based, human. Particulars: for IC50: Homo sapiens, CLL cell, read-out: IC50 for decrease in pNF-κB p65 (dMFI).
The test system of the next assay is pS6. Kind of assay: pS6 phosphoflow in live primary CLL cells after 24 h treatment. The following applies: for IC50: Homo sapiens, CLL cell, read-out: IC50 for decrease in pS6 (dMFI). The format is cell-based, human.
The next assay relates to primary CLL cells. The assay is described as follows: Cell death. Format: cell-based, human. The following applies: for IC50: Homo sapiens, CLL cell, read-out: IC50 for cell death; for primary CLL cells died: cleaved caspase-3.
Assay [1] relates to TRAF1. Kind of assay: TRAF1 by flow cytometry in live primary CLL cells on OP9 after 24 h treatment. The format is cell-based, human. Particulars: for effect on TRAF1 expression: primary CLL cells, 24 h. In general terms: A flow cytometer gives signals particle by particle.
The subject of the next assay is Mcl-1. Kind of assay: Mcl-1 by flow cytometry in live primary CLL cells after 24 h treatment. The following applies: for IC50: Homo sapiens, CLL cell, read-out: IC50 for lowering Mcl-1 (Mcl-1 dMFI). The format is cell-based, human. Put shortly: (§1)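 Primary CLL cells were thawed and resuspended at 8 × 10^6 cells/mL in high-glucose complete medium (2.5 g/L total glucose). They were plated at 2 × 10^6 per well on confluent OP9 stroma, rested overnight, then treated 24 h with test compound at 0.1% DMSO final. Staining: Fc block, viability dye, CD19/CD5, Foxp3-buffer fix/perm, then intracellular Bcl-2 BV421 or Mcl-1 AF647. Live CD5+CD19+ gate; dMFI = MFI minus FMO; n = 6 donors, 2 experiments pooled.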

In assay [2] the test system is pERK. Kind of assay: pERK phosphoflow in live primary CLL cells after 24 h treatment. The format is cell-based, human. Particulars: for IC50: Homo sapiens, CLL cell, read-out: IC50 for decrease in pERK (dMFI).
The next assay concerns Bcl-2. The assay is described as follows: Bcl-2 by flow cytometry in live primary CLL cells after 24 h treatment. The format is cell-based, human. Particulars: for IC50: Homo sapiens, CLL cell, read-out: IC50 for lowering Bcl-2 (Bcl-2 dMFI). The gist of the method:
as §1

Assay [3] deals with TRAF1 in the CD40 signaling complex. The format is cell-based, human. Particulars: BV6 5 μM. The gist of the method: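 shCTL or shPKN1 RAJI cells (6 × 10^6) received cycloheximide 3 μg/ml for the indicated times, ± BV6 5 μM, and were lysed in 1% NP-40 with protease/phosphatase inhibitors. For IP1, Protein G magnetic beads were loaded with 0.5 μg anti-CD40 (10 min, RT), then incubated with lysate overnight at 4°C. Unbound material was re-precipitated with 0.5 μg anti-TRAF1 (IP2). Both IPs and lysates were western blotted for TRAF1.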

Assay [4] concerns TRAF1. Format: cell-based, human. The following applies: 24 h; for IC50: Homo sapiens, Raji, read-out: IC50 for reducing TRAF1; for effect on TRAF1 levels: RAJI cells, 0.1 nM-10 μM. Put shortly:
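shCTL RAJI cells were seeded at 2 × 10^5 per well in RPMI 1640 with 10% FCS, 2-ME, glutamine, pen/strep and non-essential amino acids. Test compound was added at 0.1 nM–10 μM (0.1% DMSO final) for 24 h. Staining: Fc block, viability dye, Foxp3-buffer fixation/permeabilisation, rat anti-TRAF1 (clone 1F3) with goat anti-rat PE secondary. TRAF1 dMFI = MFI minus FMO background.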

Assay [5] relates to pERK. The assay is described as follows: pERK by flow cytometry in RAJI cells after 24 h inhibitor treatment. The format is cell-based, human.
In a further assay the target is PRK1(h) (Homo sapiens, UniProt Q16512). The assay is described as follows: Dose titration of selected inhibitors against PKN1 kinase activity in vitro. Format: biochemical.
Sequence of PRK1(h) (Q16512 whole entry): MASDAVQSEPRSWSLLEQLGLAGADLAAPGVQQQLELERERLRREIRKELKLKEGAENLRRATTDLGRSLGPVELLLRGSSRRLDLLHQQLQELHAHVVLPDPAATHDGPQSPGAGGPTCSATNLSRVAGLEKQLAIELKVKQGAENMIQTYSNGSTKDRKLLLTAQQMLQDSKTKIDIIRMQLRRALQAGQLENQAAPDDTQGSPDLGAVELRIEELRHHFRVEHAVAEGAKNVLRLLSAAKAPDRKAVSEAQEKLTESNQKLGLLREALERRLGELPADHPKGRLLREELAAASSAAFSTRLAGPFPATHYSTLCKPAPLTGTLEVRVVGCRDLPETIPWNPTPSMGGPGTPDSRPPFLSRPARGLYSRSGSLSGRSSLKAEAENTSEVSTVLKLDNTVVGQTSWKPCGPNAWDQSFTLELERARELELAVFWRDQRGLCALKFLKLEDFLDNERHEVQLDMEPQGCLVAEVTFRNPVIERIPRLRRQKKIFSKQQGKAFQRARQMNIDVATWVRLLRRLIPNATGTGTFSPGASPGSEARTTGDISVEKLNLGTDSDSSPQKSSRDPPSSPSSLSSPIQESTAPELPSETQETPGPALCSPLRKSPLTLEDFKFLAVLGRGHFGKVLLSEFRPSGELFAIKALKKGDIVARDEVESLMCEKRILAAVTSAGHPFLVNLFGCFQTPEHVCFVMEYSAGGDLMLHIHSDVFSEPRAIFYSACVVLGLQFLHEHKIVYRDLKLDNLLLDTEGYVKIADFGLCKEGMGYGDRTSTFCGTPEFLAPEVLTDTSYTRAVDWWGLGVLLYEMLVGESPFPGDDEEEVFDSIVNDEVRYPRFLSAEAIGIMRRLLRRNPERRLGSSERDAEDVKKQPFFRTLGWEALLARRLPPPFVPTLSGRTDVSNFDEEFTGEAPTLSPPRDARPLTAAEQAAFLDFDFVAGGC

Consider `Clc1ccc(C2(c3ccc(-c4cn[nH]c4)cc3)CCNCC2)cc1` [AT7867], for which the “effect on levels of pNF-κB” value in the assay with pNF-κB p65 (primary CLL cells) is on record as “did not affect”. Also, in the assay on pS6 (primary CLL cells), the “effect on pS6” value is “slightly reduced”. The “effect on cell death” value in the assay on primary CLL cells (primary CLL cells, 24 h) is given as “no effect”. The “effect on TRAF1 expression” value with TRAF1 [1] is “no effect”. In the assay with Mcl-1 (primary CLL cells), the “effect on Mcl-1 expression” value was “did not affect”. For the same molecule, the “effect on pERK” value in the assay with pERK [2] (primary CLL cells) is “slightly reduced”. Besides, in the assay with Bcl-2 (primary CLL cells), the “effect on Bcl-2 expression” value is listed as “did not affect”.

Regarding `CN[C@@H](C)C(=O)N[C@H](C(=O)N1CCC[C@H]1C(=O)N[C@H](C(=O)NCCCCCCNC(=O)[C@@H](NC(=O)[C@@H]1CCCN1C(=O)[C@@H](NC(=O)[C@H](C)NC)C1CCCCC1)C(c1ccccc1)c1ccccc1)C(c1ccccc1)c1ccccc1)C1CCCCC1` [BV6] (I: H-[NMeA][Chg]P[Dip] / II: H-[NMeA][Chg]P[Dip]; linker I:C-II:C via Hexamethylenediamine), in assay [3] (RAJI cells, cycloheximide), the “cytosolic pool of TRAF1 (IP2)” value is listed as “not sensitive”. Further, the “CD40 associated TRAF1 protein” value in assay [3] (shCTL RAJI cells (presence of PKN1), cycloheximide 6 h) is reported as “rescued”; in [3] (shPKN1 RAJI cells (absence of PKN1), cycloheximide), “partially rescued”.

Regarding `CC(=O)c1cnc2ccc(-c3cc(Cl)c(O)c(Cl)c3)nc2c1N[C@H]1CC[C@H](CN(C)C)CC1` [OTSSP167], the IC50 – broadly, the concentration that inhibits the measured activity by half – in the assay with pNF-κB p65 was 320 nM; in the assay with pS6, 310 nM; in the assay with TRAF1 [4] it was 18 nM; in the assay with primary CLL cells (24 h), 45.9 nM; against PRK1(h), 11 nM; with Mcl-1 it was 25.7 nM. In addition, the IC50 with pERK [2] came to 1040 nM; in the assay on Bcl-2, 49.8 nM. Further, the “reduction of IC50 for cell death compared to treatment alone” value with primary CLL cells (OTSSP167 with 1 nM venetoclax versus OTSSP167 alone) is recorded as 1.9 fold. In the assay on primary CLL cells (primary CLL cells, suboptimal concentration 50 nM), the cells survived treatment is on record as 20–50%. Also, the “primary CLL cells died” value with primary CLL cells (suboptimal 10 nM alone, 24 h) is listed as less than 15%. Moreover, the pERK levels result with pERK [5] is reported as “decreased only at the highest levels”.

Take `CCCCNc1ncc2c(-c3ccc(CN4CCN(C)CC4)cc3)cn([C@H]3CC[C@H](O)CC3)c2n1` [UNC-2025]: in the assay with TRAF1 [4], the “effect on TRAF1 levels” value is “increased rather than decreased”.

Take `CC(C)c1cc(CNc2nc(Nc3cc(C4CC4)[nH]n3)cc(N3CCN(C)CC3)n2)on1` [XL-228]: the IC50 in the assay on pNF-κB p65 worked out at 2470 nM; in the assay with pS6, 1440 nM; in the assay on TRAF1 [4] it was 2300 nM; with Mcl-1, 2540 nM; in the assay on pERK [2], 2230 nM; in the assay on Bcl-2 it was 3520 nM. Besides, the cells survived treatment in the assay with primary CLL cells (primary CLL cells, suboptimal concentration 4 μM) is 20–50%.

In the case of `CC1(COc2ccc3c(c2)ncn3-c2ccc3cccc(N4CCC(N)CC4)c3n2)COC1` [crenolanib, Crenolanib], in the assay on TRAF1 [4], the “effect on TRAF1 levels” value is recorded as “increased rather than decreased”.

With `CC(C)NC[C@@H](C(=O)N1CCN(c2ncnc3c2[C@H](C)C[C@H]3O)CC1)c1ccc(Cl)cc1` [ipatasertib, Ipatasertib], the IC50 in the assay with TRAF1 [4] is more than 10000 nM.

For the molecule `C[C@@H]1CCN(C(=O)CC#N)C[C@@H]1N(C)c1ncnc2[nH]ccc12` [tofacitinib], in the assay on TRAF1 [4], the “effect on TRAF1 levels” value is recorded as “minimal effects”.

With `Cn1ncc(Cl)c1-c1cc(C(=O)N[C@H](CN)Cc2ccc(F)c(F)c2)oc1Cl` [uprosertib, Uprosertib], the IC50 in the assay with TRAF1 [4] worked out at 4900 nM.

For the molecule `CC1(C)CCC(CN2CCN(c3ccc(C(=O)NS(=O)(=O)c4ccc(NCC5CCOCC5)c([N+](=O)[O-])c4)c(Oc4cnc5[nH]ccc5c4)c3)CC2)=C(c2ccc(Cl)cc2)C1` [venetoclax], the IC50 in the assay with primary CLL cells (24 h) was found to be 9.91 nM. For the same molecule, the “primary CLL cells died” value in the assay on primary CLL cells (suboptimal 1 nM alone, 24 h) is recorded as less than 15%. The “decrease of IC50 for cell death compared to treatment alone” value with primary CLL cells (venetoclax with 10 nM OTSSP167 versus venetoclax alone) turned out to be 5.8 fold. Besides, the “patients whose CLL cells were enriched for TRAF1hi cells after treatment” value in the assay with TRAF1 [1] (dose that resulted in approximately 50% death) is on record as 4 of 6. Further, the “effect on TRAF1 expression” value in the assay on TRAF1 [1] is “lack of effect”.
